Data on 3 compounds can be found in ChEMBL document CHEMBL4602725 (J Med Chem, 2020).

Experiment [1] concerns MDA-MB-231. Description: Cytotoxicity against human MDA-MB-231 cells assessed as reduction in cell viability incubated for 72 hrs by MTT assay. The following applies: MDA-MB-231, 72 h.
Experiment [2] concerns A549. Briefly: Cytotoxicity against human A549 cells assessed as increase in intracellular caspase 3/7 release incubated for 72 hrs by Caspase-Glo 3/7 assay. To be noted: A549, 72 h.
The subject of experiment [3] is HT-29. Description: Cytotoxicity against human HT-29 cells assessed as reduction in cell viability incubated for 72 hrs by MTT assay. The following applies: HT-29, 72 h. A general note: Tetrazolium assays rely on reduction of a dye to a coloured formazan, in cell work by metabolically active cells.
In experiment [4] the test system is HeLa. Briefly: Cytotoxicity against human HeLa cells assessed as increase in intracellular caspase 3/7 release incubated for 72 hrs by Caspase-Glo 3/7 assay.
The target of another experiment is T1, Histone deacetylase 8 (Homo sapiens, UniProt Q9BY41).
T1 sequence (Q9BY41 whole entry): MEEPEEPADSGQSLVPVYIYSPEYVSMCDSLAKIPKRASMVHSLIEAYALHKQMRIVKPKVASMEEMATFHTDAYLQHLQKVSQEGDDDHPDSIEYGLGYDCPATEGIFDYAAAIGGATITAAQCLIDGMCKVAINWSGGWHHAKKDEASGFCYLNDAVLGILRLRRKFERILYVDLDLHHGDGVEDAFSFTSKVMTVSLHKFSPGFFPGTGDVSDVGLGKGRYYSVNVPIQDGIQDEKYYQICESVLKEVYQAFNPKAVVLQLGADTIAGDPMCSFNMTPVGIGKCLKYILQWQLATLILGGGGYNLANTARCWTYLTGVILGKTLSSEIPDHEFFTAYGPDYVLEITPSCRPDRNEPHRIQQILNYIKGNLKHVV
Briefly: Inhibition of human recombinant HDAC8 pre-incubated for 30 mins before Ac-Leu- Gly-Lys(Ac)-AMC substrate addition and measured after 90 mins by fluorescence based assay.

Experiment [5] has as its system NFF. Briefly: Cytotoxicity against human NFF cells assessed as reduction in cell viability incubated for 72 hrs by MTT assay.
Experiment [6] has as its target T2, Histone deacetylase 1 (Homo sapiens, UniProt Q13547). Briefly: Inhibition of HDAC1 in human MM96L cells assessed as activation of histone H4 acetylation at Lys5, Lys8, Lys12 and Lys16 residues by Western blot analysis. Format: cell-based.
Experiment [7] deals with A549. Briefly: Cytotoxicity against human A549 cells assessed as reduction in cell viability incubated for 72 hrs by MTT assay. To be noted: A549, 72 h.
Experiment [8] concerns MDA-MB-231. Briefly: Cytotoxicity against human MDA-MB-231 cells assessed as increase in intracellular caspase 3/7 release incubated for 72 hrs by Caspase-Glo 3/7 assay. The following applies: MDA-MB-231, 72 h.
In experiment [9] the test system is NFF. Briefly: Cytotoxicity against human NFF cells assessed as increase in intracellular caspase 3/7 release incubated for 72 hrs by Caspase-Glo 3/7 assay.
The test system of experiment [10] is MM96L. Briefly: Cytotoxicity against human MM96L cells assessed as increase in intracellular caspase 3/7 release incubated for 72 hrs by Caspase-Glo 3/7 assay.
Experiment [11] concerns MM96L. Briefly: Cytotoxicity against human MM96L cells assessed as reduction in cell viability incubated for 72 hrs by MTT assay.
Another experiment deals with Histone deacetylase 2 (Homo sapiens, UniProt Q92769). Description: Inhibition of human recombinant HDAC2 pre-incubated for 30 mins before Ac-Leu- Gly-Lys(Ac)-AMC substrate addition and measured after 90 mins by fluorescence based assay.
The next experiment addresses Histone deacetylase 3 (Homo sapiens, UniProt O15379). Briefly: Inhibition of human recombinant HDAC3 pre-incubated for 30 mins before Ac-Leu- Gly-Lys(Ac)-AMC substrate addition and measured after 90 mins by fluorescence based assay.
Experiment [12] deals with HT-29. Briefly: Cytotoxicity against human HT-29 cells assessed as increase in intracellular caspase 3/7 release incubated for 72 hrs by Caspase-Glo 3/7 assay. To be noted: HT-29, 72 h.
Experiment [13] concerns HeLa. Description: Cytotoxicity against human HeLa cells assessed as reduction in cell viability incubated for 72 hrs by MTT assay.
Experiment [14] is filed under the species Homo sapiens. Briefly: Selectivity index, ratio of IC50 for inhibition of human recombinant HDAC3 to IC50 for inhibition of human recombinant HDAC1.
Experiment [15] is filed under the species Homo sapiens. Description: Selectivity index, ratio of IC50 for inhibition of human recombinant HDAC7 to IC50 for inhibition of human recombinant HDAC1. In short, it runs like this:
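HDAC7 arm: 5 ng/mL recombinant human HDAC7 pre-incubated 15 min with inhibitor, then Ac-Leu-Gly-Lys(trifluoroAc)-AMC (20 µM) for 60 min at 37°C. Developer was trypsin with 10 μM SAHA, 15 min; fluorescence 350/460 nm. HDAC1 was run with 30 min pre-incubation, 12 µM Ac-Leu-Gly-Lys(Ac)-AMC, 90 min. Ratio of the HDAC7 IC50 to the HDAC1 IC50.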

A further experiment concerns the target T3, Histone deacetylase 7 (Homo sapiens, UniProt Q8WUI4).
T3 sequence (Q8WUI4 whole entry): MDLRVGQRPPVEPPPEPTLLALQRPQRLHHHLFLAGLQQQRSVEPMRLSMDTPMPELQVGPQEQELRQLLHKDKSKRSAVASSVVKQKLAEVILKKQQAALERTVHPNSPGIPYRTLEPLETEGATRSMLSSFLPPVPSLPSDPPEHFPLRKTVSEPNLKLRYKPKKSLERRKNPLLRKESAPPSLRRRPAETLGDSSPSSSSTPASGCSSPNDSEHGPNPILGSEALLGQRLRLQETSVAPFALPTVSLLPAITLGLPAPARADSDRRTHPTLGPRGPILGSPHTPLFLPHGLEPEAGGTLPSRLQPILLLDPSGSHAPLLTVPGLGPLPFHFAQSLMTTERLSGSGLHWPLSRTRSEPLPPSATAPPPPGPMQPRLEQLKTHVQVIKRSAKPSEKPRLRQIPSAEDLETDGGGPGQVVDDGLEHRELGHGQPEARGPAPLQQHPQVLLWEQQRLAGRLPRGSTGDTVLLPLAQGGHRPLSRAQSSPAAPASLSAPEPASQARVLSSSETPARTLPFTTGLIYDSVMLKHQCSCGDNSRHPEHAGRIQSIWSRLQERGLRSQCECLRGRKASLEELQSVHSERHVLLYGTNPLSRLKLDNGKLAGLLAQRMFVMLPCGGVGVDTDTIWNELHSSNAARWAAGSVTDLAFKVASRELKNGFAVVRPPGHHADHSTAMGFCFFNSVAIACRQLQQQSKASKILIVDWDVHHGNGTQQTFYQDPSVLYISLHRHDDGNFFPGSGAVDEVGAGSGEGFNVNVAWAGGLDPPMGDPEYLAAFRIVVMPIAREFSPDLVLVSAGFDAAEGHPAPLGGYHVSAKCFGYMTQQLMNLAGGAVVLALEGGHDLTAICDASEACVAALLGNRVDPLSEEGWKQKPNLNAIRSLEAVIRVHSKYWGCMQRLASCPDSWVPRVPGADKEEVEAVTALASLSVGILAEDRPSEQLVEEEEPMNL
Description: Inhibition of human recombinant HDAC7 pre-incubated for 15 mins before Ac-Leu-Gly-Lys(trifluroAc)-AMC substrate addition and measured after 60 mins by fluorescence based assay.

The species named for experiment [16] is Homo sapiens. Description: Selectivity index, ratio of IC50 for inhibition of human recombinant HDAC8 to IC50 for inhibition of human recombinant HDAC1.
Experiment [17] addresses T2, Histone deacetylase 1. Description: Inhibition of human recombinant HDAC1 pre-incubated for 30 mins before Ac-Leu- Gly-Lys(Ac)-AMC substrate addition and measured after 90 mins by fluorescence based assay.
The species named for experiment [18] is Homo sapiens. Description: Selectivity index, ratio of IC50 for inhibition of human recombinant HDAC2 to IC50 for inhibition of human recombinant HDAC1.

T2 sequence (Q13547 whole entry): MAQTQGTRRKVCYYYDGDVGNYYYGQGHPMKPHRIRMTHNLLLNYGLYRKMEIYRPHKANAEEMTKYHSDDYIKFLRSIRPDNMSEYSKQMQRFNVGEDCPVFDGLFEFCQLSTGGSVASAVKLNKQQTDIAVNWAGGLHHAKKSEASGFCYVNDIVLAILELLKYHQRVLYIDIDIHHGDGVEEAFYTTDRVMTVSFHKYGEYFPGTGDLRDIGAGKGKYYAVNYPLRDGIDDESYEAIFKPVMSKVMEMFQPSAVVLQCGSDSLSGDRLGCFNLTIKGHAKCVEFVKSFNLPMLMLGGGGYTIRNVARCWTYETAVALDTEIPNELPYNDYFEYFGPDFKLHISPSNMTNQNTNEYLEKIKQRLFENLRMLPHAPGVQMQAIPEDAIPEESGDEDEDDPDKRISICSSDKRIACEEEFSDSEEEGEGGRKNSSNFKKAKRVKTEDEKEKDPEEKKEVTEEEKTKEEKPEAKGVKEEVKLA
Chain of Histone deacetylase 3 (O15379 whole entry): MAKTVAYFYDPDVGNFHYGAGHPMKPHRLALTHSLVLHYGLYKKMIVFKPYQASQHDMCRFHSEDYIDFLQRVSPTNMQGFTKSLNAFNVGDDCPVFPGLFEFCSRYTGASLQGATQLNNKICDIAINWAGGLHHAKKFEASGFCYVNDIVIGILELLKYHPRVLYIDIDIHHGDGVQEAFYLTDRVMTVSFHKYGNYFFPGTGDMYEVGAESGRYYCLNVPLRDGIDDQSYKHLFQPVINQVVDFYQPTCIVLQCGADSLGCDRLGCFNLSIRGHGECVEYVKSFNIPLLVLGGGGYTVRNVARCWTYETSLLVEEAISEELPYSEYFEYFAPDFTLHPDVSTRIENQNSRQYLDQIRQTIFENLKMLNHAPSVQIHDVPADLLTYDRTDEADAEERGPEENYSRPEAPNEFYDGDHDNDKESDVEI
Chain of Histone deacetylase 2 (Q92769 whole entry): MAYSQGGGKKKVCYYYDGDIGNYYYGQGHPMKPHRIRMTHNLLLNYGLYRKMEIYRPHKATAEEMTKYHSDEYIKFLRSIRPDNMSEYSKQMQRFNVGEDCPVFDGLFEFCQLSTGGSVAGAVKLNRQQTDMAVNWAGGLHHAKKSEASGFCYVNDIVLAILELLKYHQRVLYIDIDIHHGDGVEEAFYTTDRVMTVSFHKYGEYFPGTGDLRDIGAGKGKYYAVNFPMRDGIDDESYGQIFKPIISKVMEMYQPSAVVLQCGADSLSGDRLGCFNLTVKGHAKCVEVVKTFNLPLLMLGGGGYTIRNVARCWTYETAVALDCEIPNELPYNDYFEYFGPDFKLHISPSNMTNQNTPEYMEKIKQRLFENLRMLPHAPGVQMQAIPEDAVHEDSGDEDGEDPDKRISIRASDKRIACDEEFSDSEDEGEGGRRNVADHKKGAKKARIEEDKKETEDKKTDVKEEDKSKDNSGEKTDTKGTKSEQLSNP

Consider `O=C(NO)c1ccc(NC(=O)C2(c3ccc4ccccc4c3)CCOCC2)cc1`, for which the IC50 stood at 100 nM with MDA-MB-231 [1]; 40 nM with HT-29 [3]; 44 nM on Histone deacetylase 8; 400 nM in the experiment with NFF [5]; 100 nM with A549 [7]; 20 nM in the experiment on MM96L [11]. For the same compound, the IC50 at Histone deacetylase 2 was 8 nM; at Histone deacetylase 3 it was 2 nM; in the experiment on HeLa [13], 30 nM. Besides, the EC50 with A549 [2] worked out at 2600 nM; in the experiment on HeLa [4] it was 700 nM; with MDA-MB-231 [8] it was 300 nM; in the experiment on NFF [9], 4300 nM; in the experiment on MM96L [10], 60 nM; in the experiment with HT-29 [12] it was 200 nM. Also, at Histone deacetylase 1 [6], the inhibition result was “Dose-dependent effect”.

With `CN(C)c1ccc(C2(C(=O)Nc3ccc(C(=O)NO)cc3)CCCC2)cc1`, the Ratio IC50 fell in the range of 2 to 3 in the experiment listed under Homo sapiens [14], 140 to 600 in the experiment listed under Homo sapiens [15], 14 to 61 in the experiment filed under Homo sapiens [16] and 5 to 12 in the experiment filed under Homo sapiens [18]. Further, the IC50 at Histone deacetylase 8 came out at 89 nM; on Histone deacetylase 7, 2500 nM; on Histone deacetylase 2 it was 49 nM; on Histone deacetylase 3 it was 9 nM; at Histone deacetylase 1 [17] it was 4 nM.

For `CC(C)C(C(=O)Nc1ccc(C(=O)NO)cc1)c1ccccc1` (racemic), the IC50 came out at 1500 nM with MDA-MB-231 [1]; 600 nM in the experiment with HT-29 [3]; 500 nM in the experiment with NFF [5]; 1500 nM in the experiment with A549 [7]; 300 nM with MM96L [11]; 700 nM in the experiment on HeLa [13]. Also, the EC50 came to 15600 nM in the experiment with A549 [2]; 8100 nM in the experiment with HeLa [4]; 2400 nM in the experiment on MDA-MB-231 [8]; 24300 nM with NFF [9]; 900 nM in the experiment with MM96L [10]; 1700 nM with HT-29 [12].

A word on the IC50: it is the concentration that inhibits the measured activity by half. The EC50 is the concentration that produces a half-maximal response.
